Measurements from ChEMBL document CHEMBL3352704, “Microwave-assisted synthesis of 3,5-disubstituted isoxazoles and evaluation of their anti-ageing activity” (2014).
Activity calls are given as the source filed them. No cut-off for these calls is given here.

Columns and labels:
HLF1 [1] = assay: Inhibition of H2O2-induced oxidative stress in human HLF1 cells assessed as cell viability at 5 uM pretreated for 24 hrs followed by addition of 300 uM H2O2 for 2.5 hrs; type: functional, cell-based
How it was run: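 HFL-1 embryonic lung fibroblasts in DMEM/10% FBS, fed about 16 h before assay; 10⁴ cells seeded, 24 h later given compound in DMSO or DMSO alone for 24 h. Then 300 μM H2O2 for 2.5 h with compound still present, PBS wash, 5-day recovery in complete medium. Cells counted in triplicate with a Coulter counter; at least two experiments.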

Caenorhabditis elegans [2] = assay: Antiaging activity in Caenorhabditis elegans Bristol isolate N2 assessed as lifespan; type: functional, organism-based
How it was run: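 C. elegans N2 hermaphrodites, egg-lay synchronized, moved at L4 (80-120 per condition) onto UV-killed OP50/NGM plates carrying compound in DMSO diluted in M9, or DMSO alone; 20 °C, new plates every 2 days, exposure lifelong. Day 1 adult = t0. Scored daily for touch-provoked movement and pharyngeal pumping until death. Kaplan–Meier curves, log-rank test; repeated at least twice.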

Caenorhabditis elegans [3] = assay: Antiaging activity in Caenorhabditis elegans Bristol isolate N2 assessed as increase in lifespan at 10 uM (reference value: 15 +/- 0.85%); type: functional
Caenorhabditis elegans [4] = assay: Antiaging activity in Caenorhabditis elegans Bristol isolate N2 assessed as increase in lifespan at 1 uM (reference value: 15 +/- 0.85%); type: functional
Caenorhabditis elegans [5] = assay: Antiaging activity in Caenorhabditis elegans Bristol isolate N2 assessed as increase in lifespan at 20 uM (reference value: 15 +/- 0.85%); type: functional
HLF1 [6] = assay: Inhibition of H2O2-induced oxidative stress in human HLF1 cells assessed as increase in cell viability at 2 to 5 uM pretreated for 24 hrs followed by addition of 300 uM H2O2 for 2.5 hrs; type: functional, cell-based
Caenorhabditis elegans [7] = assay: Antiaging activity in Caenorhabditis elegans Bristol isolate N2 assessed as lifespan at 10 uM; type: functional, organism-based

With CCCc1cc(-c2ccc(O)cc2)no1 the inhibition (HLF1 [1]) was “inactive” and the Activity (Caenorhabditis elegans [2]) was “inactive”.
In the case of OCc1cc(-c2ccc(O)cc2)no1, the inhibition (HLF1 [1]) is reported as “inactive” and the Activity (Caenorhabditis elegans [2]) is reported as “inactive”.
Cc1c(C)c2c(c(C)c1O)C=CC(C)(COCc1cc(-c3ccc(O)cc3)no1)O2 (stereo unspecified) was tested, and the ILS at 10 µM (Caenorhabditis elegans [3]) was 18%, the ILS at 1 µM (Caenorhabditis elegans [4]) was 18% and the ILS at 20 µM (Caenorhabditis elegans [5]) was 20%. The Activity (HLF1 [6]) was “Active”.
O=c1c(O)c(-c2ccc(O)c(O)c2)oc2cc(O)cc(O)c12 was tested, and the Activity (Caenorhabditis elegans [7]) was “inactive” and the Activity (HLF1 [6]) was “Active”.
For Cc1c(C)c2c(c(C)c1O)C=CC(C)(COCc1cc(-c3ccc(F)cc3)no1)O2 (stereo unspecified), the inhibition (HLF1 [1]) was “inactive” and the Activity (Caenorhabditis elegans [2]) was “inactive”.
For Oc1ccc(-c2cc(-c3ccccc3)on2)cc1, the inhibition (HLF1 [1]) was “inactive” and the Activity (Caenorhabditis elegans [2]) was “inactive”.
In the case of COc1c(C)c(C)c2c(c1C)CCC(C)(COCc1cc(-c3ccc(O)cc3)no1)O2 (stereo unspecified), the inhibition (HLF1 [1]) is reported as “inactive” and the Activity (Caenorhabditis elegans [2]) is reported as “inactive”.
